Results on 6 compounds are retold here after PMC5028280 (Neuropharmacology, 2016).

pEC50, pIC50, pKi: −log10 of the molar value.

One data set addresses hERG (Homo sapiens, UniProt Q12809). The experiment in a line: hERG channel assay. Type of data set: cell-based. The conditions noted are these: inhibition of hERG channels, mean of 3 replicates. (In general: Block of hERG is tested as a sign of cardiac risk.)
For data set [1], the target named is T1, 5-HT2B (Homo sapiens, UniProt P41595). As to the kind of experiment: 5-HT2B antagonism functional assay. Type of data set: cell-based. To be noted: mean of 3 replicates.
Data set [2] addresses T1, 5-HT2B. As to the kind of experiment: NIMH PDSP secondary binding assay, 5-HT2B. The conditions noted are these: read-out: 5-HT2B binding affinity Ki; mean of 3 replications.
Data set [3] relates to male ICR mice. The experiment in a line: Functional observational battery. To be noted: i.v.; for FOB Home cage activity: doses with significant differences vs vehicle: CNS Activity domain, ↓ decrease vs vehicle, N = 6/dose; for FOB Tail elevation: doses with significant differences vs vehicle: CNS Excitability domain, ↑ increase vs vehicle; for FOB Approach response: doses with significant differences vs vehicle / FOB Startle response: doses with significant differences vs vehicle: Sensorimotor Reactivity domain. Type of data set: in vivo, mouse. A digest of the protocol:
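Male ICR mice, each given one dose only, n=6 per dose; housed at 20–22°C on a 12-h light/dark cycle with food ad libitum. Approach and startle after observer interference were scored as categorical measures. Each compound's vehicle group was pooled into one vehicle group, and each dose was compared with it. Tests: Fisher's exact (categorical), Kruskal-Wallis (ordinal), one-way ANOVA (continuous).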

The subject of data set [4] is male C57/Bl6J mice. The experiment in a line: Drug discrimination, mice trained to discriminate 0.3 mg/kg JWH-018 from vehicle. Format: in vivo, mouse. The conditions noted are these: for Response rates compared to vehicle: 1 mg/kg JWH-018, 10 mg/kg THC, JWH-073 across the dose range tested; for Fold less potent than JWH-018 in JWH-018 discrimination: from ED50 values; for ED50 for substitution for the 0.3 mg/kg JWH-018 training dose / Substitution for the 0.3 mg/kg JWH-018 training dose: i.p.; for ED50 for substitution for the 0.3 mg/kg JWH-018 training dose: 30 min before session; for Substitution for the 0.3 mg/kg JWH-018 training dose: percentage of responses on JWH-018-associated lever.

The subject of data set [5] is male C57/Bl6J mice. The experiment in a line: Drug discrimination, mice trained to discriminate 5.6 mg/kg THC from vehicle. Type of data set: in vivo, mouse.
For data set [6], the system named is male ICR mice. As to the kind of experiment: FOB, cannabinoid receptor antagonism of 3 mg/kg JWH-018 effects. Format: in vivo, mouse. The conditions noted are these: rimonabant/vehicle and SR144528/vehicle groups; all mice.
[7] abbreviates: Muscle tone/Equilibrium domain, categorical, ---- no significant effect.
Setting [8] is: categorical, ---- no significant effect.

hERG, sequence (Q12809 whole entry): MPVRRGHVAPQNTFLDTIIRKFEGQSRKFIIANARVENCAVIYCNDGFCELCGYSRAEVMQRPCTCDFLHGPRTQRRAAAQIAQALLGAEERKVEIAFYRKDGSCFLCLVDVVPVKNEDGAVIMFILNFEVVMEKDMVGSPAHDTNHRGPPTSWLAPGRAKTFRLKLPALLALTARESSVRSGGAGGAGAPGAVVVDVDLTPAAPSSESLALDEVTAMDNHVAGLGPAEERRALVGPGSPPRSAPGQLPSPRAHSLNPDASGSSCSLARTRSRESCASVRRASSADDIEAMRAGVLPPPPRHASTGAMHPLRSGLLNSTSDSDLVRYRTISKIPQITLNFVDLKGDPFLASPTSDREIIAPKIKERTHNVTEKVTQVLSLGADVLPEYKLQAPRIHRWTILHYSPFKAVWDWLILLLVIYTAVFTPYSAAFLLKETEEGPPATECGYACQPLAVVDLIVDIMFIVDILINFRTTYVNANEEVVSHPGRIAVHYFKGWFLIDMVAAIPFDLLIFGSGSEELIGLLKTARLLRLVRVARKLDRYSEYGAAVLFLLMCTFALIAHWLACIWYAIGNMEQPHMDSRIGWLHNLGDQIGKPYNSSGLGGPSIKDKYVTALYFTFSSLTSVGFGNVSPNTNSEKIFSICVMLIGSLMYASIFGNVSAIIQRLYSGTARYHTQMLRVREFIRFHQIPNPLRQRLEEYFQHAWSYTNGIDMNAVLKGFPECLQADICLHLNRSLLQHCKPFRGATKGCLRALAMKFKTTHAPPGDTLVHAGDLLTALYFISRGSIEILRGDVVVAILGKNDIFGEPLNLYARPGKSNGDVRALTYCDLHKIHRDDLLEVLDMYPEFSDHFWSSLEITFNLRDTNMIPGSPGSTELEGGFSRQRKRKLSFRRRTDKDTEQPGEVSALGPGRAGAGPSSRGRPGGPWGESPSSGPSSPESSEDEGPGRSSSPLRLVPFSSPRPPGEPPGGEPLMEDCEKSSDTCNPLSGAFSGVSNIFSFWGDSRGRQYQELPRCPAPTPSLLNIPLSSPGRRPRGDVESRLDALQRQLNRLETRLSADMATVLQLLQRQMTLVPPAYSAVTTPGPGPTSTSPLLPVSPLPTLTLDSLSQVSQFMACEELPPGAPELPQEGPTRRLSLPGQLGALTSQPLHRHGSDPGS
T1 sequence (P41595 whole entry): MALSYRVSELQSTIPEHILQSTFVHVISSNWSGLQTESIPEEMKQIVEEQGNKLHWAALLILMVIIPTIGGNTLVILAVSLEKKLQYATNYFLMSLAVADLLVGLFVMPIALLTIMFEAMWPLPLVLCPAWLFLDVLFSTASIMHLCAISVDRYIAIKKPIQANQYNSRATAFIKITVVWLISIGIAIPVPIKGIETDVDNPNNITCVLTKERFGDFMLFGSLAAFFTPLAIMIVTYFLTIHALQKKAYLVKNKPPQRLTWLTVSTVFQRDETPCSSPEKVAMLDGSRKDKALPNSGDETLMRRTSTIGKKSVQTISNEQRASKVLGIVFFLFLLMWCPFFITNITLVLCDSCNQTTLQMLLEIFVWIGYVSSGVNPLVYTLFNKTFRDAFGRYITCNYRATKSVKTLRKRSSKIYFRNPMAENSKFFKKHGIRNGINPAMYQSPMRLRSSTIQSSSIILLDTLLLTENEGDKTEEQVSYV

One may read the pEC50 as the negative decadic logarithm of the EC50, by convention in mol/L. A word on the pIC50: it is the IC50 on a negative log10 scale, so that one unit is a factor of ten. A word on the pKi: it is the negative decadic logarithm of the Ki, by convention in mol/L. Consider `CCCCn1cc(C(=O)c2cccc3ccccc23)c2ccccc21` [JWH-073], for which, on hERG, the “hERG Channels Emax” value is given as 59%. For the same compound, on hERG (read-out: hERG Channels EC50), the pEC50 is 5.01. Further, the “5-HT2B Antagonism Emax” value at 5-HT2B [1] came to 100%. Moreover, at 5-HT2B [1] (read-out: 5-HT2B Antagonism IC50), the pIC50 is 4.71. Further, the pKi on 5-HT2B [2] was 6.74. Further, the “FOB Home cage activity: doses with significant differences vs vehicle” value in the data set with male ICR mice [3] was “↓ (0.3-3) mg/kg”. For the same compound, in the data set with male ICR mice [3] (---- no significant effect), the “FOB Tail elevation: doses with significant differences vs vehicle” value is on record as “↑ (1) mg/kg”. Moreover, in the data set on male ICR mice [3] (setting [7]), the “FOB Forelimb placing: doses with significant differences vs vehicle” value is “(0.3) mg/kg”, the “FOB Gait: doses with significant differences vs vehicle” value is on record as “(0.3-3) mg/kg”, the “FOB Muscle tone: doses with significant differences vs vehicle” value is listed as “(1-3) mg/kg” and the “FOB Posture: doses with significant differences vs vehicle” value is listed as “(1-3) mg/kg”. Also, in the data set on male ICR mice [3] (setting [8]), the “FOB Approach response: doses with significant differences vs vehicle” value is “(1-3) mg/kg” and the “FOB Startle response: doses with significant differences vs vehicle” value is recorded as “(3) mg/kg”. For the same compound, in the data set on male C57/Bl6J mice [4], the “Response rates compared to vehicle” value is on record as “significant decreases were not observed”; the “Fold less potent than JWH-018 in JWH-018 discrimination” value is “about 5 fold”; the “ED50 for substitution for the 0.3 mg/kg JWH-018 training dose” value was found to be 2.11 µmol/kg; the “Substitution for the 0.3 mg/kg JWH-018 training dose” value was “fully and dose-dependently substituted”.

With `CCCCCn1cc(C(=O)c2ccc(OC)c3ccccc23)c2ccccc21` [JWH-081], at hERG, the “hERG Channels EC50” value is reported as “Not active” and the “hERG Channels Emax” value is “lacked efficacy”. Further, at 5-HT2B [1], the “5-HT2B Antagonism IC50” value is reported as “Not active”. Besides, the “FOB Home cage activity: doses with significant differences vs vehicle” value in the data set on male ICR mice [3] is “↓ (0.1-1) mg/kg”. For the same compound, in the data set on male ICR mice [3] (setting [7]), the “FOB Gait: doses with significant differences vs vehicle” value is given as “(0.3-1) mg/kg”, the “FOB Muscle tone: doses with significant differences vs vehicle” value is reported as “(0.3) mg/kg” and the “FOB Posture: doses with significant differences vs vehicle” value is “(0.3-1) mg/kg”. Further, in the data set with male ICR mice [3] (setting [8]), the “FOB Approach response: doses with significant differences vs vehicle” value is “(1) mg/kg” and the “FOB Startle response: doses with significant differences vs vehicle” value was “(1) mg/kg”.

For `CCCCCc1cc(O)c2c(c1)OC(C)(C)[C@@H]1CCC(C)=C[C@@H]21` [THC, Δ^9-tetrahydrocannabinol, reference compound], on 5-HT2B [2], the pKi is 6.12. Besides, the “FOB Home cage activity: doses with significant differences vs vehicle” value in the data set with male ICR mice [3] is listed as “↓ (0.3-10) mg/kg”. Besides, the “FOB Tail elevation: doses with significant differences vs vehicle” value with male ICR mice [3] (---- no significant effect) was “↑ (3) mg/kg”. The “FOB Posture: doses with significant differences vs vehicle” value in the data set on male ICR mice [3] (setting [7]) was “(3-10) mg/kg”. Further, in the data set on male C57/Bl6J mice [4], the “Response rates compared to vehicle” value is “significantly decreased response rates”; the “Fold less potent than JWH-018 in JWH-018 discrimination” value is reported as around 10 fold; the “ED50 for substitution for the 0.3 mg/kg JWH-018 training dose” value came to 4.08 µmol/kg; the “Substitution for the 0.3 mg/kg JWH-018 training dose” value is “fully and dose-dependently substituted”.

In the case of `CN1CCN2c3ccccc3Cc3ccccc3C2C1` (stereo not drawn) [mianserin], the “Percentage of THC-lever responding, mianserin 0.1, 0.3, and 3 mg/kg” value with male C57/Bl6J mice [5] (co-administered with either vehicle or 5.6 mg/kg THC) is “did not alter this pattern”. The “Percentage of THC-lever responding, 1 mg/kg mianserin plus 5.6 mg/kg THC” value in the data set on male C57/Bl6J mice [5] (compared to 5.6 mg/kg THC alone) is “significantly lower”. In the data set on male C57/Bl6J mice [5] (mianserin tested alone, i.p.), the “Substitution for THC in mice trained to discriminate THC” value is reported as “did not substitute”. In addition, in the data set with male C57/Bl6J mice [5] (with vehicle or THC), the “Overall responding on both levers (response rate), 3 mg/kg mianserin” value is “significantly suppressed”. Further, in the data set with male C57/Bl6J mice [4] (compared to 0.3 mg/kg JWH-018 alone), the “Responding on the JWH-018 lever, 3 mg/kg mianserin co-administered with 0.3 mg/kg JWH-018” value was “significantly decreased”. In the data set on male C57/Bl6J mice [4] (compared to vehicle alone), the “Responding on the JWH-018 lever, 3 mg/kg mianserin (plus vehicle)” value was “significantly increased”. Further, in the data set with male C57/Bl6J mice [4] (mianserin plus 0.3 mg/kg JWH-018), the “Substitution of the JWH-018 training dose (0.3 mg/kg), mianserin at doses up 1 mg/kg” value is “not altered”. Moreover, the “Overall response rate, mianserin 1 and 3 mg/kg administered with JWH-018” value with male C57/Bl6J mice [4] (mouse, in vivo) was “significantly suppressed”. The “Substitution for the 0.3 mg/kg JWH-018 training dose” value in the data set on male C57/Bl6J mice [4] was “failed to substitute for or antagonize”.

As for `Cc1c(C(=O)NN2CCCCC2)nn(-c2ccc(Cl)cc2Cl)c1-c1ccc(Cl)cc1` [rimonabant], the “Response rates in antagonism tests” value with male C57/Bl6J mice [4] (3 mg/kg antagonist with vehicle or 0.3 mg/kg JWH-018) is on record as “significantly decreased”.

For the compound SR144528 [reference compound], the “FOB selected measures, antagonist 3 mg/kg i.p. plus vehicle” value in the data set on male ICR mice [6] is “Normal responses”.
